Test results taken from ChEMBL document CHEMBL4266027, “Cyanobufalins: Cardioactive Toxins from Cyanobacterial Blooms” (J Nat Prod, 2018).
pEC50: −log10 of the molar value.

Key:
[1] = system: Cardiac muscle cell; assay: Toxicity in human inducible pluripotent stem cell derived cardiomyocytes assessed as change in beating amplitude at 1.6 nM after 8 mins; format: cell-based; conditions: 0.0016 µM
Procedure, shortened: (§1)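 Human iPSC-derived cardiomyocytes (Cor.4U) were grown to stable beating cultures and monitored by impedance in real time with 20 s recordings. Compounds were given as a dilution series from 0.32 nM to 5 μM, dosed twice 24 h apart, with monitoring over 48 h. Beating amplitude was taken from each negative peak to the following positive peak and reported as % change.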

[2] = system: BXPC-3; assay: Cytotoxicity against human BxPC3 cells assessed as decrease in cell viability after 72 hrs by MTS assay; format: functional, cell-based; conditions: BXPC-3, 72 h
Procedure, shortened: (§2)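 Cell proliferation assay using the MTS reagent. Compounds were tested as a dilution series, and EC50 values were derived from the concentration–response data.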

[3] = system: Cardiac muscle cell; assay: Toxicity in human inducible pluripotent stem cell derived cardiomyocytes assessed as change in beating amplitude at 1.6 nM after 4 hrs; format: cell-based; conditions: 0.0016 µM; procedure, shortened: as §1
[4] = system: Cardiac muscle cell; assay: Toxicity in human inducible pluripotent stem cell derived cardiomyocytes assessed as change in beating amplitude at 0.32 nM after 12 hrs; format: cell-based; conditions: 0.00032 µM; procedure, shortened: as §1
[5] = system: U-87 MG; assay: Cytotoxicity against human U87MG cells assessed as decrease in cell viability after 72 hrs by MTS assay; format: functional, cell-based, U-87MG ATCC; procedure, shortened: as §2
[6] = system: NCI-H1975; assay: Cytotoxicity against human NCI-H1975 cells assessed as decrease in cell viability after 72 hrs by MTS assay; format: functional, cell-based; conditions: NCI-H1975, 72 h; procedure, shortened: as §2
[7] = system: HCT-116; assay: Cytotoxicity against human HCT116 cells assessed as decrease in cell viability after 72 hrs by MTS assay; format: functional, cell-based; conditions: HCT-116, 72 h; procedure, shortened: as §2
[8] = system: Cardiac muscle cell; assay: Toxicity in human inducible pluripotent stem cell derived cardiomyocytes assessed as increase in beating amplitude at 8 nM up to 48 hrs; format: cell-based; conditions: 0.008 µM
Procedure, shortened: (§3)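 Cor.4U hiPSC-derived cardiomyocytes grown to stable beating cultures, then monitored by impedance in RTCA Cardio plates with 20 s recordings. Compounds tested as a dilution series from 0.32 nM to 5 μM, dosed twice 24 h apart, followed over 48 h. Beating amplitude is taken from each negative peak to the next positive peak and reported as percent change.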

[9] = system: Cardiac muscle cell; assay: Toxicity in human inducible pluripotent stem cell derived cardiomyocytes assessed as change in beating amplitude at 1.6 nM after 66 mins; format: cell-based; conditions: 1.1 h, 0.0016 µM; procedure, shortened: as §1
[10] = system: MDA-MB-468; assay: Cytotoxicity against human MDA-MB-468 cells assessed as decrease in cell viability after 72 hrs by MTS assay; format: functional, cell-based; conditions: MDA-MB-468, 72 h; procedure, shortened: as §2
[11] = system: Cardiac muscle cell; assay: Toxicity in human inducible pluripotent stem cell derived cardiomyocytes assessed as change in beating amplitude at 40 nM after 8 mins; format: cell-based; conditions: 0.04 µM; procedure, shortened: as §1
[12] = system: Cardiac muscle cell; assay: Toxicity in human inducible pluripotent stem cell derived cardiomyocytes assessed as change in beating amplitude at 8 nM after 12 hrs; format: cell-based; conditions: 0.008 µM; procedure, shortened: as §1
[13] = system: Cardiac muscle cell; assay: Toxicity in human inducible pluripotent stem cell derived cardiomyocytes assessed as change in beating amplitude at 1.6 nM after 33 mins; format: cell-based; conditions: 0.55 h, 0.0016 µM; procedure, shortened: as §1
[14] = system: 786-0; assay: Cytotoxicity against human 786-O cells assessed as decrease in cell viability after 72 hrs by MTS assay; format: functional, cell-based; conditions: 786-0, 72 h; procedure, shortened: as §2
[15] = system: BT-474; assay: Cytotoxicity against human BT474 cells assessed as decrease in cell viability after 72 hrs by MTS assay; format: functional, cell-based; conditions: BT-474, 72 h; procedure, shortened: as §2
[16] = system: Cardiac muscle cell; assay: Toxicity in human inducible pluripotent stem cell derived cardiomyocytes assessed as change in beating amplitude at 8 nM after 66 mins; format: cell-based; conditions: 1.1 h, 0.008 µM; procedure, shortened: as §3
[17] = system: Cardiac muscle cell; assay: Toxicity in human inducible pluripotent stem cell derived cardiomyocytes assessed as change in beating amplitude at 0.32 nM after 48 hrs; format: cell-based; conditions: 0.00032 µM; procedure, shortened: as §1
[18] = system: PANC-1; assay: Cytotoxicity against human PANC1 cells assessed as decrease in cell viability after 72 hrs by MTS assay; format: functional, cell-based; conditions: PANC-1, 72 h; procedure, shortened: as §2
[19] = system: THP-1; assay: Cytotoxicity against human THP1 cells assessed as decrease in cell viability after 72 hrs by MTS assay; format: functional, cell-based; conditions: THP-1, 72 h; procedure, shortened: as §2
[20] = system: NCI-N87; assay: Cytotoxicity against human NCI-N87 cells assessed as decrease in cell viability after 72 hrs by MTS assay; format: functional, cell-based; conditions: NCI-N87, 72 h; procedure, shortened: as §2
[21] = system: Cardiac muscle cell; assay: Toxicity in human inducible pluripotent stem cell derived cardiomyocytes assessed as change in beating amplitude at 8 nM after 33 mins; format: cell-based; conditions: 0.55 h, 0.008 µM; procedure, shortened: as §1
[22] = system: H22; assay: Cytotoxicity against mouse H22 cells assessed as decrease in cell viability after 72 hrs by MTS assay; format: functional, cell-based; conditions: H22, 72 h; procedure, shortened: as §2
[23] = system: LoVo; assay: Cytotoxicity against human LoVo cells assessed as decrease in cell viability after 72 hrs by MTS assay; format: functional, cell-based; procedure, shortened: as §2
[24] = system: MRC5; assay: Cytotoxicity against human MRC5 cells assessed as decrease in cell viability after 72 hrs by MTS assay; format: cell-based; conditions: MRC5, 72 h; procedure, shortened: as §2
[25] = system: Cardiac muscle cell; assay: Toxicity in human inducible pluripotent stem cell derived cardiomyocytes assessed as change in beating amplitude at 0.32 nM after 4 hrs; format: cell-based; conditions: 0.00032 µM; procedure, shortened: as §1
[26] = system: Cardiac muscle cell; assay: Toxicity in human inducible pluripotent stem cell derived cardiomyocytes assessed as increase in beating amplitude at >= 40 nM up to 48 hrs; format: cell-based; procedure, shortened: as §3
[27] = system: Cardiac muscle cell; assay: Toxicity in human inducible pluripotent stem cell derived cardiomyocytes assessed as change in beating amplitude at 1.6 nM after 36 hrs; format: cell-based; conditions: 0.0016 µM; procedure, shortened: as §1
[28] = system: Cardiac muscle cell; assay: Toxicity in human inducible pluripotent stem cell derived cardiomyocytes assessed as change in beating amplitude at 0.32 nM after 66 mins; format: cell-based; conditions: 1.1 h, 0.00032 µM; procedure, shortened: as §1
[29] = system: HeLa; assay: Cytotoxicity against human HeLa cells assessed as decrease in cell viability after 72 hrs by MTS assay; format: functional, cell-based; procedure, shortened: as §2
[30] = system: Cardiac muscle cell; assay: Toxicity in human inducible pluripotent stem cell derived cardiomyocytes assessed as change in beating amplitude at 1.6 nM after 12 hrs; format: cell-based; conditions: 0.0016 µM; procedure, shortened: as §1
[31] = system: Cardiac muscle cell; assay: Toxicity in human inducible pluripotent stem cell derived cardiomyocytes assessed as change in beating amplitude at 0.32 nM after 36 hrs; format: cell-based; conditions: 0.00032 µM; procedure, shortened: as §1
[32] = system: CCRF S-180; assay: Cytotoxicity against mouse S180 cells assessed as decrease in cell viability after 72 hrs by MTS assay; format: functional, cell-based; conditions: CCRF S-180, 72 h; procedure, shortened: as §2
[33] = system: Cardiac muscle cell; assay: Toxicity in human inducible pluripotent stem cell derived cardiomyocytes assessed as change in beating amplitude at 40 nM after 33 mins; format: cell-based; conditions: 0.55 h, 0.04 µM; procedure, shortened: as §1
[34] = system: Cardiac muscle cell; assay: Toxicity in human inducible pluripotent stem cell derived cardiomyocytes assessed as change in beating amplitude at 40 nM after 66 mins; format: cell-based; conditions: 1.1 h, 0.04 µM; procedure, shortened: as §1
[35] = system: MV4-11; assay: Cytotoxicity against human MV411 cells assessed as decrease in cell viability after 72 hrs by MTS assay; format: functional, cell-based; conditions: MV4-11, 72 h; procedure, shortened: as §2
[36] = system: Cardiac muscle cell; assay: Toxicity in human inducible pluripotent stem cell derived cardiomyocytes assessed as change in beating amplitude at 0.32 nM after 8 mins; format: cell-based; conditions: 0.00032 µM; procedure, shortened: as §1
[37] = system: Cardiac muscle cell; assay: Toxicity in human inducible pluripotent stem cell derived cardiomyocytes assessed as change in beating amplitude at 8 nM after 8 mins; format: cell-based; conditions: 0.008 µM; procedure, shortened: as §3
[38] = system: SK-OV-3; assay: Cytotoxicity against human SKOV3 cells assessed as decrease in cell viability after 72 hrs by MTS assay; format: functional, cell-based; conditions: SK-OV-3, 72 h; procedure, shortened: as §2
[39] = system: MES-SA; assay: Cytotoxicity against human MESSA cells assessed as decrease in cell viability after 72 hrs by MTS assay; format: functional, cell-based; procedure, shortened: as §2
[40] = system: Daudi; assay: Cytotoxicity against human Daudi cells assessed as decrease in cell viability after 72 hrs by MTS assay; format: functional, cell-based; procedure, shortened: as §2

**Q.** What does the source list for `CC1(C)[C@@H](OC(N)=O)C=C[C@]2(C=O)[C@H]3CC[C@]4(C)[C@@H](c5ccc(=O)oc5)[C@@H](Cl)C[C@]4(O)C3=CC[C@@H]12`?
**A.** Activity [1]: -1.9%; pEC50 [2]: 8.24; Activity [3]: 9.7%; Activity [4]: 23%; pEC50 [5]: 8.24; pEC50 [6]: 8.51; pEC50 [7]: 8.22; Activity [8]: Toxic; Activity [9]: 2.6%; pEC50 [10]: 8.15; Activity [11]: 2.6%; Activity [12]: -18%; Activity [13]: -2.1%; pEC50 [14]: 8.64; pEC50 [15]: 8.43; Activity [16]: 14%; Activity [17]: 30%; pEC50 [18]: 8.68; pEC50 [19]: 8.37; pEC50 [20]: 8.24; Activity [21]: 7.5%; pEC50 [22]: 5.34; pEC50 [23]: 8.25; pEC50 [24]: 8.62; Activity [25]: 19%; Activity [26]: Toxic; Activity [27]: 11%; Activity [28]: -1.9%; pEC50 [29]: 8.33; Activity [30]: 3.3%; Activity [31]: 57%; pEC50 [32]: < 4.70; Activity [33]: 13%; Activity [34]: -94%; pEC50 [35]: 8.20; Activity [36]: -2.7%; Activity [37]: 3.9%; pEC50 [38]: 8.22; pEC50 [39]: 8.17; pEC50 [40]: 8.48
